Data from publication PMC9884086 (Journal of Medicinal Chemistry, 2023).
Each block holds one compound with its values, some of them ahead of it.

Columns and labels:
Human PDE10A2 = Human PDE10A2 (Homo sapiens, UniProt Q9Y233); experiment: PDE10A fluorescence polarization; type: biochemical
PDE10A = biological target: T1, PDE10A (Rattus norvegicus, UniProt Q9QYJ6); experiment: In vivo PDE10A enzyme occupancy in rat striatum with [3H]MK-8193; set-up: species or system Wistar–Hannover rats
T1 sequence (Q9QYJ6 1-794): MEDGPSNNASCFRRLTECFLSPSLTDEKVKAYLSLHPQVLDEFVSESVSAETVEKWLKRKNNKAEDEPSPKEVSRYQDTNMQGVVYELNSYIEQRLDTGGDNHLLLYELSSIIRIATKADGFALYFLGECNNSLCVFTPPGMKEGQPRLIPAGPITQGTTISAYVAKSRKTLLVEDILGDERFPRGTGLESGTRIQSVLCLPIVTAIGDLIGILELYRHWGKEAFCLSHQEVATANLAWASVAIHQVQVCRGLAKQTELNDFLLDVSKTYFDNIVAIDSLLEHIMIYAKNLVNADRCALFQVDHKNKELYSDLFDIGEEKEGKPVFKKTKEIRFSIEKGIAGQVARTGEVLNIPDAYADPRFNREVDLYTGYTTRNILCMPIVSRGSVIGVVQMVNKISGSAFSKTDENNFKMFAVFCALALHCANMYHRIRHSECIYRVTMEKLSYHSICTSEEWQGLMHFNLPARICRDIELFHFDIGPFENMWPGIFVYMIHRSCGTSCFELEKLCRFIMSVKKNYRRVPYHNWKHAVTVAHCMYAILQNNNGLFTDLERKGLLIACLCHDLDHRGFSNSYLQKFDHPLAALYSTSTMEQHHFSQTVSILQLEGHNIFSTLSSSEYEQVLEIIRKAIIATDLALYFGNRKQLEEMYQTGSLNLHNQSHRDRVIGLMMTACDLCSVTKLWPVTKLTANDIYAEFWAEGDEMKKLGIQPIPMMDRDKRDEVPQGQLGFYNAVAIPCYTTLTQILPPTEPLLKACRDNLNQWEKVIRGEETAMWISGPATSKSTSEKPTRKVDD

5-strain Ames test = experiment: Microbial mutagenesis assay; type: cell-based
catalepsy in the rats = experiment: Catalepsy in rats; type: in vivo; conditions: compared with atypical antipsychotics, data not shown
[1] = test system: other PDE enzyme families (PDE1–PDE11); experiment: PDE selectivity over the other PDE enzyme families; type: biochemical; conditions: tables 1 and 2; over other PDEs
[2] = test system: MK-801-induced locomotor activity in rats; experiment: MK-801-induced psychomotor; type: in vivo; conditions: MK-801 model, striatal occupancy derived from plasma exposures
[3] = test system: acute episode of schizophrenia; conditions: patients experiencing an acute episode of schizophrenia; cited from earlier work
[4] = test system: novel objection recognition in rats; experiment: Novel objection recognition assay; type: in vivo; conditions: for novel objection recognition: rats, vs vehicle, p <0.05
Outline: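 Rats dosed orally with test compound; donepezil 0.56 mg/kg as reference. Plasma was taken 1 h post dose at the end of the behavioral study (n = 4/group). Striatal PDE10A occupancy was derived from these end-of-study plasma exposures. Significance was tested against vehicle.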

[5] = test system: Chinese hamster ovary cells; experiment: Assay for chromosomal aberrations; type: cell-based
[6] = biological target: full length human PDE10A2 (Homo sapiens, UniProt Q9Y233); experiment: Surface plasmon resonance binding kinetics; conditions: SPR
full length human PDE10A2, sequence (Q9Y233 715-1055): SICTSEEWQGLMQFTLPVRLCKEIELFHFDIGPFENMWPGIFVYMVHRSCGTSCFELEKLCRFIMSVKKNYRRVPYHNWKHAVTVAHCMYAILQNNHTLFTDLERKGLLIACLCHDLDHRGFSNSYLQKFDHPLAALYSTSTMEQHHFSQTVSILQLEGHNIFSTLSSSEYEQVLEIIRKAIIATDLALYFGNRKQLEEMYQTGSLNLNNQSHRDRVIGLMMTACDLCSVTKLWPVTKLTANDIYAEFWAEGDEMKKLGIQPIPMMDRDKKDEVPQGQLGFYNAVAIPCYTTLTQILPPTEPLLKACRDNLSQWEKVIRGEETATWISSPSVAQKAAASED

Weight gain in rats = type: in vivo; conditions: data not shown
Passive permeability = type: in vitro ADME; conditions: not told
[7] = test system: circulating levels of prolactin; experiment: Circulating prolactin in rats; type: in vivo; conditions: data not shown
Iks = Iks (Homo sapiens, UniProt P51787); experiment: Ion channel profile, Iks; type: cell-based
Iks, sequence (P51787 whole entry): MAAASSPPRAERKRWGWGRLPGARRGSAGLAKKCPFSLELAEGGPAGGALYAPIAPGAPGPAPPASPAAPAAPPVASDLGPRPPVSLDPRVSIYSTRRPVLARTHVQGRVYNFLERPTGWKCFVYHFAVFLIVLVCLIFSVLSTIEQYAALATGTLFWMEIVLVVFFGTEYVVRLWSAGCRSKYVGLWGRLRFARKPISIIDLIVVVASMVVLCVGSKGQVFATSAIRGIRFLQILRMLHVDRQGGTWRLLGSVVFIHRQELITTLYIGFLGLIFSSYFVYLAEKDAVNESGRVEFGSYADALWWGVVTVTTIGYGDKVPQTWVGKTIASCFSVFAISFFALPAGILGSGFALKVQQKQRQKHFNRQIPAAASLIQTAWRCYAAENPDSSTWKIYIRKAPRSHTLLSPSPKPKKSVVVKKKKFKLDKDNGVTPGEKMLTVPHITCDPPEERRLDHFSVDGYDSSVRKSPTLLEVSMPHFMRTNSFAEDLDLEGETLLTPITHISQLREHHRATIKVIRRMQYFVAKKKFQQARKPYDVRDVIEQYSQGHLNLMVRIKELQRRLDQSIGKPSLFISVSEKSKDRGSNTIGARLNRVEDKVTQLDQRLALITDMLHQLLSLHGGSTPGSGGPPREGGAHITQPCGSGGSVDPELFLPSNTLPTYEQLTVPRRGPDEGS

Human PDE10A2, sequence (Q9Y233 267-1055): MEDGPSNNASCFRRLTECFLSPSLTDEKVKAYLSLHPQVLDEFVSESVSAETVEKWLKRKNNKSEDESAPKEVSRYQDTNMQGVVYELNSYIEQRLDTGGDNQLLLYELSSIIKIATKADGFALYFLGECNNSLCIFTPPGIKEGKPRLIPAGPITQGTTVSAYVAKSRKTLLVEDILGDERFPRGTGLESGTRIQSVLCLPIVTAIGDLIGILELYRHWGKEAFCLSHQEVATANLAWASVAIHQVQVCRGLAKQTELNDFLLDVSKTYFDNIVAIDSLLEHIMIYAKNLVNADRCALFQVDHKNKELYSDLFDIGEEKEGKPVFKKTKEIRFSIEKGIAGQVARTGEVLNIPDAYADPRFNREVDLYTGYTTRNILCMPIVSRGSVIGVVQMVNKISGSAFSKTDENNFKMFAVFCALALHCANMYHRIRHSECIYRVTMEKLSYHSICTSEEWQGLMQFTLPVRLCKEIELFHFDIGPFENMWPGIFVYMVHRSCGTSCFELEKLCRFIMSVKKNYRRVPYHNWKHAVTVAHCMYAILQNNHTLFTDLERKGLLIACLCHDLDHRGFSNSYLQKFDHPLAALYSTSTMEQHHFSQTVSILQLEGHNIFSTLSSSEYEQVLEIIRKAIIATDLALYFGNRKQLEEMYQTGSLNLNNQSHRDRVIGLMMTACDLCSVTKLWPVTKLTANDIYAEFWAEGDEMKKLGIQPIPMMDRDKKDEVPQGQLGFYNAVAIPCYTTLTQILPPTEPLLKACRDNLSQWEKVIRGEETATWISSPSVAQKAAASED

LBE (ligand binding efficiency) (Human PDE10A2): 0.57
Structure (SMILES): Cc1c(Cl)nc(C2CC2)nc1Cl [Compound 1]

Structure (SMILES): Cc1ccc([C@H]2C[C@@H]2COc2cc(NCc3nnc(C)s3)nc(C)n2)nc1 [Compound 18, 2-Methyl-N-((5-methyl-1,3,4-thiadiazol-2-yl)methyl)-6-(((1S,2S)-2-(5-methylpyridin-2-yl)cyclopropyl)methoxy)pyrimidin-4-amine]
EC50 (PDE10A): 52 nM
maximal enzyme occupancy in the rat striatum (PDE10A; PO, higher plasma concentrations): full enzyme occupancy
microbial mutagenesis (5-strain Ames test) (5-strain Ames test): negative
therapeutic window between antipsychotic-like effects and catalepsy (catalepsy in the rats): larger therapeutic window
PDE selectivity [1]: > 500,000
LBE (ligand binding efficiency) (Human PDE10A2): 0.54
LLE (ligand-lipophilicity efficiency) (Human PDE10A2): 7.8
enzyme occupancy at which efficacy was observed (and above) [2]: approximately 25%
antipsychotic efficacy, initial proof of concept [3]: evidence for antipsychotic efficacy
enzyme occupancy at which significant effects were achieved (and above) ([4]; novel objection recognition, striatal occupancy derived from plasma exposures): approximately 29%
novel objection recognition ([4]; 0.16 and 0.25 mg/kg PO): efficacious
novel objection recognition ([4]; 0.16 and 0.25 mg/kg PO, listed as MK-8189 (18)): significantly improved recognition
chromosomal aberrations in Chinese hamster ovary cells [5]: negative
on-rate [6]: ~8.0 × 10^7 M^–1·s^–1
reversibility of binding [6]: completely reversible
in vitro half-life on the enzyme ([6]; 25 °C): ~6.7 min
weight gain (Weight gain in rats): reduced weight gain
Papp (Passive permeability): 35.4 to 42.6 ×10⁻⁶ cm/s
effect on circulating levels of prolactin [7]: lack of effect
IC50 (Iks): > 30000 nM

Structure (SMILES): COc1cc2c(cc1OC)C(=O)C(CC1CCN(Cc3ccccc3)CC1)C2 (stereo not shown) [donepezil, reference compound]
novel objection recognition ([4]; positive control 0.56 mg/kg): significantly improved recognition
